Assay outcomes deposited in PubChem BioAssay by Johns Hopkins Ion Channel Center.
Compounds with a hit are over-represented: about 2.3% of the library has one in this group of screens.
TRPC6 inhibitor: mouse TRPC6 channel inhibitors, primary screen, cell-based, HEK293, membrane potential dye | Short transient receptor potential channel 6 (Mus musculus), Q61143 | ACh-evoked depolarization; active compounds read low | B-score at 10 µM | 1.1% of 310,000 active | AID 2553, 2010;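 active means B-score under library mean minus 3 SD, initial fluorescence not abnormally high, positive integrated signal ratio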;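 further: B-score derived from integrated fluorescence ratio over the kinetic read; more negative B-score means stronger inhibition of depolarization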
TRPC4 block: inhibitors of mouse TRPC4 channel, primary screen, Fluo4 calcium, HEK293 TRPC4beta/mu-opioid cells; Short transient receptor potential channel 4 (Mus musculus), Q9QUQ5; DAMGO-evoked Fluo4 calcium flux; active compounds read low; B-score at 10 µM; 0.39% of 300,000 active; AID 2247, 2010;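 active means B-score over 3 SD under the library average, no early fluorescence shift, positive overall ratio signal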
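Material: HEK293 cells with stable TRPC4beta plus mu-opioid receptor expression / Probe or stimulus: DAMGO in two steps, submaximal then maximal / Compound: single concentration per test compound / Technique: kinetic Fluo4 fluorescence imaging of calcium influx / Read-out: per-well B score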
TRPC4 potent: positive allosteric modulators of TRPC4, primary screen, cell-based, mouse TRPC4beta, HEK293 mu-opioid, Fluo-4 calcium; DAMGO EC20, Fluo-4 Ca2+ flux; active compounds read high; B-score at 10 µM; 0.42% of 310,000 active;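 active means B-score of calcium response area above 5 SD of library B-scores, with initial fluorescence ratio within 5 SD of library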;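 further: B-score of integrated fluorescence ratio over time as area under calcium response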
TRPC4 agonist: activators of mouse TRPC4 channel, primary screen, Fluo4 calcium, HEK293 TRPC4beta/mu-opioid cells; 0.49% of 310,000 active; Fluo4 calcium fluorescence; active compounds read high; B-score at 10 µM;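 active means B-score above 5 SD of library B-scores, and initial fluorescence ratio not above library mean plus 5 SD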;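 further: positive B-score marks a calcium rise read as TRPC4 activation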
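system = HEK293 cells stably co-expressing mouse TRPC4beta and mu-opioid receptor | schedule = Fluo4 dye loading 45 min at room temperature, 110 s recording | measure = B-scored integrated calcium fluorescence ratio | signal = Fluo4 calcium-sensitive dye fluorescence, kinetic, 1 Hz baseline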
TRPC6 act: mouse TRPC6 channel activators, primary screen, cell-based, HEK293, membrane potential dye; HEK293-TRPC6 membrane potential dye fluorescence; active compounds read high; 0.13% of 310,000 active; B-score at 10 µM;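 active means B-score of the integrated fluorescence ratio above library mean plus 3 SD, and starting fluorescence ratio within library mean plus 5 SD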;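 further: higher score means more depolarization so channel activation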
* marks the source's active call; other numbers are inactive results; i = inactive.

SMILES	TRPC6 inhibitor	TRPC4 block	TRPC4 potent	TRPC4 agonist	TRPC6 act
O=S(=O)(c1ccccc1)N1CCN2CCCC2C1 (configuration not stated)	i	i	i	i	i
CC(N)Cc1c[nH]c2ccc(Cl)cc12 (configuration not stated)	i	i	13*	i	i
Brc1ccc2c(c1)C(OC1CN3CCC1CC3)c1ccccc1CS2 (configuration not stated)	i	i	29*	i	i
O=P(Nc1ccccc1)(Nc1ccccc1)Oc1ccc(Cl)cc1	i	i	10*	i	i
FC(F)(F)c1ccccc1CNCCc1c[nH]c2ccccc12	i	i	i	i	i
FC(F)(F)c1ccccc1N1CC1c1ccncc1 (configuration not stated)	i	i	i	i	i
c1ccc2oc(N3CCNCC3)nc2c1	i	i	44*	72*	i
COc1cc(C)c(CNCCc2c[nH]c3ccccc23)cc1C	i	i	i	144*	i
c1ccc2nc(OCCN3CC3)ccc2c1	i	i	18*	i	i
O=C(CCN1CCCCC1)Nc1ccc(Cl)cc1C(=O)c1ccccc1	i	i	i	i	i
CCC(=O)C(CCN1CCOCC1)(c1ccccc1)c1ccccc1	i	i	i	62*	i
CN1CCN(Cc2cc(C(C)(C)C)c(O)c(C(C)(C)C)c2)CC1	i	i	11*	i	i
CC(C)c1ccccc1NC1=NCCCS1	i	i	i	i	i
CC1CN(c2ccc([N+](=O)[O-])cc2Cl)CCN1 (configuration not stated)	i	i	66*	63*	i
CC(=NCCN1CCCCC1)c1c(O)n(-c2ccc(Cl)cc2)c(=O)[nH]c1=O	i	i	i	i	i
Cc1nn(Cc2ccccc2)c(Cl)c1C(=O)NC1CCCc2ccccc21 (configuration not stated)	i	i	i	i	i
CC/C(=N\Nc1ccccc1)c1c(O)n(C)c(=O)n(C)c1=O	i	-6*	13*	i	i
CCN1CCN(C(=O)Cc2ccccc2OC)CC1	i	i	i	79*	i
Cc1ccc(C(=O)NC2CC3CCC(C2)N3)cc1 (configuration not stated)	i	-5*	i	i	i
Cc1ccccc1-n1c(O)c(C(c2ccncc2)c2c(O)n(-c3ccccc3C)c(=O)[nH]c2=O)c(=O)[nH]c1=O	i	i	i	i	i
CC(N)Cc1c[nH]c2cc3c(cc12)OCCO3 (configuration not stated)	i	i	i	143*	i
CC(=O)OC1(c2ccccc2)CCN(C2CCCCC2)CC1C (configuration not stated)	i	-6*	i	i	i
O=C(Cc1ccccc1)N1CCN(CCCc2ccccc2)CC1	i	i	i	i	i
CC(NS(=O)(=O)OCC(Cl)(Cl)Cl)c1ccccc1 (configuration not stated)	i	i	i	i	i
Cn1c(O)c(C=NCCN2CCOCC2)c(=O)n(C)c1=S	i	i	i	i	i
SMILES	TRPC6 inhibitor	TRPC4 block	TRPC4 potent	TRPC4 agonist	TRPC6 act
O=C(CCCN1CCC2(CC1)C(=O)NCN2c1ccccc1)c1ccc(F)cc1	i	i	i	158*	i
Cc1cc(OCC(=O)NCc2ccncc2)c2c3c(c(=O)oc2c1)CCCC3	i	i	i	i	i
O=C(c1cccc2ccccc12)C1CCCN(C2CCC2)C1 (configuration not stated)	i	i	10*	i	i
CCCc1nc2ccccc2c(=O)n1-c1ccc(OC)cc1	i	i	i	i	i
Cc1ccc(NC(=S)NCCc2cnc[nH]2)cc1C	i	i	i	225*	i
CN(C)C(CNC(=O)Cc1c(Cl)cccc1Cl)c1ccccc1 (configuration not stated)	i	i	i	219*	i
O=[N+]([O-])/C=C1/NCCN1Cc1ccc(Cl)nc1	i	i	i	i	i
Cc1nn(CC(C)C)c(Cl)c1C(=O)NC1CCC(C)CC1 (configuration not stated)	i	i	i	i	i
CCOc1cc(CNCCc2c[nH]c3ccccc23)cc(Cl)c1OCC	i	i	i	46*	i
COc1cc(CN2CCCC(C(=O)c3sccc3C)C2)cc(OC)c1O (configuration not stated)	i	i	i	i	i
Cc1ccsc1C(=O)C1CCCN(Cc2ccc(-n3cccn3)cc2)C1 (configuration not stated)	i	i	i	i	i
O=C(c1ccc(F)cc1)N1CCC2(CC1)OCCO2	i	i	i	i	i
CC(C)(C)c1ccc(C(=O)C2CCCN(C3CCC3)C2)cc1 (configuration not stated)	i	i	i	57*	i
COCCCN1Cc2ccccc2C1=N	i	i	i	i	i
CN1CCN(Cc2cc(=O)n3ccsc3n2)CC1	i	i	27*	i	i
Clc1cccc(N2CCNCC2)n1	i	i	i	i	i
COc1ccc(C(CNC(=O)c2ccc3c(c2)CCC3)N(C)C)cc1 (configuration not stated)	i	i	i	209*	i
O=C(C(=O)N1CCOCC1)c1cn(Cc2c(F)cccc2Cl)c2ccccc12	i	i	i	i	i
COc1ccccc1NC(=O)c1cn(CCC#N)nc1-c1cccc(Cl)c1	i	i	i	i	i
Cc1cccc(-n2c(-c3ccccc3)nc3ccccc3c2=O)n1	i	i	i	i	i
CCCN1CCC[C@@H]2Cc3[nH]ncc3C[C@H]21	i	i	i	i	i
CCOC(=O)c1ccc(-[n+]2c(-c3ccccc3)cc(-c3ccccc3)cc2-c2ccccc2)cc1	i	i	i	i	i
CCCCn1c(O)c(C(C)=NCCc2c[nH]c3ccccc23)c(=O)[nH]c1=O	i	i	i	i	i
